One test concerns the target T1, Caspase-6 (Homo sapiens) (UniProt P55212).
T1 sequence (whole entry): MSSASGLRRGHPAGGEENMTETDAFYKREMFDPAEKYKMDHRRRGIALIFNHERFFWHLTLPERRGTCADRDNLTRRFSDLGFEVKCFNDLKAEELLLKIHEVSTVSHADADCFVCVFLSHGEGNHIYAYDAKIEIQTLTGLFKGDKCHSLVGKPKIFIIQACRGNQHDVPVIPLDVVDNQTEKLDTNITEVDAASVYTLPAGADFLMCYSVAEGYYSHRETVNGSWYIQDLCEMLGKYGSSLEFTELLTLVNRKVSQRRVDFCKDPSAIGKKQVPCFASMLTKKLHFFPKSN
Nature of the test: Inhibition of recombinant human caspase 6 using VEHDGG substrate at up to 20 uM after 3 hrs. A digest of the protocol: (§1)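 Outsourced microfluidic protease panel. Compound was preincubated with each protease for 30 min at 25 °C, then peptide substrate was added for 3 h at 25 °C and quenched with SDS/EDTA/iodoacetate. Substrate-to-product conversion was measured on LabChip. Compounds were tested singly in a 12-point 3-fold dilution series, top 20 μM (5 μM for two reference compounds).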

The target of test [1] is T2, Cathepsin K (Homo sapiens) (UniProt P43235).
T2 sequence (whole entry): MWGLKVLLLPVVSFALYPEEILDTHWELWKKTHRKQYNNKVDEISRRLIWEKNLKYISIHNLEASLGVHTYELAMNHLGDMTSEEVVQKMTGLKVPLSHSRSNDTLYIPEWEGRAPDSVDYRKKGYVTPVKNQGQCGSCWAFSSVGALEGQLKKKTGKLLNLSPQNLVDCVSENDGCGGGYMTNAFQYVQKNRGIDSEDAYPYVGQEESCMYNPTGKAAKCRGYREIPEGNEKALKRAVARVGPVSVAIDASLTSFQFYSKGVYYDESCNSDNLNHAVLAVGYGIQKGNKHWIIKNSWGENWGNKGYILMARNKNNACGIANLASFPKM
Nature of the test: Inhibition of recombinant human cathepsin K using HHQKLVFFAE substrate at up to 20 uM after 3 hrs. In short, it runs like this:
as §1

Test [2] has as its target Cathepsin S (Homo sapiens) (UniProt P25774). Put plainly: Inhibition of recombinant human cathepsin S using RTLTAK substrate at up to 20 uM after 3 hrs. A digest of the protocol:
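Each protease was preincubated 30 min at 25 °C with compound in its assay buffer. Peptide substrate was then added and the reaction ran 3 h at 25 °C before quenching with SDS/EDTA/iodoacetate. Substrate-to-product conversion (%) was read by microfluidic electrophoresis. Compounds were tested in singlicate as 12-point 3-fold dilutions from 20 μM to 0.1 nM. IC50 was taken as the concentration giving 50% of no-compound control activity.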

The target in the next test is Collagenase 3 (Homo sapiens, UniProt P45452). Nature of the test: Inhibition of full-length recombinant human MMP-13 assessed as bovine type-2 collagen hydrolysis after 22 hrs by fluorescence assay.
Test [3] concerns the target Cathepsin D (Homo sapiens) (UniProt P07339). Nature of the test: Inhibition of recombinant human cathepsin D using EVNLDAEFRK substrate at up to 5 uM after 3 hrs. A digest of the protocol: as §1
The next test addresses T3, Caspase-1 (Homo sapiens) (UniProt P29466).
T3 sequence (whole entry): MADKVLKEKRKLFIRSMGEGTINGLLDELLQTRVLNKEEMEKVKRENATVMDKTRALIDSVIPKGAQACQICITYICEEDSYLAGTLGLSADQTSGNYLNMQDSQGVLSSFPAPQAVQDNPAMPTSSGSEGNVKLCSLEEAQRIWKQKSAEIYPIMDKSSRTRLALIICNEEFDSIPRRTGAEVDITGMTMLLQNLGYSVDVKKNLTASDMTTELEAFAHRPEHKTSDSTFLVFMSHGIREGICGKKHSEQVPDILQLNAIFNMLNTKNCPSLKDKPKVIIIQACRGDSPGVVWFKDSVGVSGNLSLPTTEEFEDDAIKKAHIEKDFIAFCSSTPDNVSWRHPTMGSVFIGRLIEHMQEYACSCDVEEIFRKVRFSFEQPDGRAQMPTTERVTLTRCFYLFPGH
Nature of the test: Inhibition of recombinant human caspase 1 using WEHDGPKR substrate at up to 5 uM after 3 hrs. A digest of the protocol:
as §1

The target of another test is T4, Caspase-5 (Homo sapiens) (UniProt P51878).
T4 sequence (whole entry): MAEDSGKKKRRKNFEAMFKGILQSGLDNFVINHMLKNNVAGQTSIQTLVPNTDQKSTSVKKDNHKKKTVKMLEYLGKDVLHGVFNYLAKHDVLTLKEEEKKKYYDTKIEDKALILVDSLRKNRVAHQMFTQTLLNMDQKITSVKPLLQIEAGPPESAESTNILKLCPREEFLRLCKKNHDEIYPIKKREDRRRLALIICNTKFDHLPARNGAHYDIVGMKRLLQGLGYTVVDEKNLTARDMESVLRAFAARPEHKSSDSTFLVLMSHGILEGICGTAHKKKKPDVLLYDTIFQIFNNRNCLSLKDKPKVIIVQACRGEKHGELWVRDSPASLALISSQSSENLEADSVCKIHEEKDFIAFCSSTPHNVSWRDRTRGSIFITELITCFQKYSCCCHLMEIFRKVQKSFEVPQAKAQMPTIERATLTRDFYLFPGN
Nature of the test: Inhibition of recombinant human caspase 5 using LEHDGP substrate at up to 5 uM after 3 hrs. In short, it runs like this: as §1

The target of the next test is T5, Caspase-7 (Homo sapiens) (UniProt P55210).
T5 sequence (whole entry): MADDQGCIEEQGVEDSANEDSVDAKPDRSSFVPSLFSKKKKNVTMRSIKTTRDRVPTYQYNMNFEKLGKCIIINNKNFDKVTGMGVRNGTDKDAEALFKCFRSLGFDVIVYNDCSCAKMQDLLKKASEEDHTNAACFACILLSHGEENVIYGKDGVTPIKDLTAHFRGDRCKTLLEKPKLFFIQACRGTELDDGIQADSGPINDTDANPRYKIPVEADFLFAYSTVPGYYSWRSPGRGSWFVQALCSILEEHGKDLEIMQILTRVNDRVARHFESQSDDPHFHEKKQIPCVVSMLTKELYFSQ
Nature of the test: Inhibition of recombinant human caspase 7 using DEVDAA substrate at up to 5 uM after 3 hrs. In short, it runs like this: as §1

Test [4] concerns the target T2, Cathepsin K (Homo sapiens). Nature of the test: Inhibition of recombinant human cathepsin K using HHQKLVFFAE substrate at up to 5 uM after 3 hrs. In short, it runs like this:
as §1

The target in test [5] is Cathepsin S (Homo sapiens) (UniProt P25774). Put plainly: Inhibition of recombinant human cathepsin S using RTLTAK substrate at up to 5 uM after 3 hrs. A digest of the protocol:
(§2)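 In this microfluidic protease panel, enzyme and compound were preincubated 30 min at 25 °C. The peptide substrate was added and the reaction was incubated 3 h at 25 °C, then quenched (SDS, EDTA, iodoacetate). Activity was read as % substrate converted to product. Dose–response was singlicate, 12-point 3-fold dilutions spanning 5 μM to 0.028 nM. IC50 was the concentration leaving 50% activity relative to no-compound control.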

For test [6], the target named is Prothrombin (Homo sapiens) (UniProt P00734). Put plainly: Inhibition of recombinant human thrombin using PRTLT substrate at up to 5 uM after 3 hrs. In short, it runs like this:
as §2

For test [7], the target named is Urokinase-type plasminogen activator (Homo sapiens) (UniProt P00749). Nature of the test: Inhibition of recombinant human uPA using GRTSSVEP substrate at up to 5 uM after 3 hrs. A digest of the protocol: as §2

The term inhibition denotes the change of the read-out against control, counted positive when it falls. One may read the IC50 as the midpoint of a concentration-inhibition curve.

Cathepsin S (Homo sapiens), sequence (P25774 115-331 limits assumed): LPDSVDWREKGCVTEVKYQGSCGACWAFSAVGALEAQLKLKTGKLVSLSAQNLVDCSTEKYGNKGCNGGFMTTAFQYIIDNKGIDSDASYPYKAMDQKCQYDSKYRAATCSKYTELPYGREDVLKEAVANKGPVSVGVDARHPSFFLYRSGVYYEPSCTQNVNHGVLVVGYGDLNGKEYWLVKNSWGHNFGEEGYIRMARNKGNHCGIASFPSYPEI
Cathepsin D (Homo sapiens), sequence (P07339 65-162 limits assumed): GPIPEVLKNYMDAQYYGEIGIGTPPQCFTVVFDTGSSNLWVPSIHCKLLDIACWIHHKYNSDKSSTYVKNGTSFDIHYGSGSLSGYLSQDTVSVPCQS
Cathepsin D (Homo sapiens), sequence (P07339 169-412 limits assumed): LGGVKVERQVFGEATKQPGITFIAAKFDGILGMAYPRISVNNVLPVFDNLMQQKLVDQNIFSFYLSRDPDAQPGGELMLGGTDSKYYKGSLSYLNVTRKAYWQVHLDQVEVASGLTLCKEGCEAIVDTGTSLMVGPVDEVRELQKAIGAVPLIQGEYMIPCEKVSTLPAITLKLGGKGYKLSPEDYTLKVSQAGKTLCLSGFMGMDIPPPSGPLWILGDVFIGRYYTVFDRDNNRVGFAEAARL

Consider `Cc1ccc(CSc2nc(O)c3c(n2)CCC3)cc1`, for which the inhibition at Caspase-6 (Homo sapiens) is < 10%; in test [1], 20%; in test [2] it was < 10%; at Collagenase 3 it was “Dose-dependent effect”.
For the compound `Cc1cc(CNC(=O)c2cc(C(=O)NCc3ccc(F)c(C)c3)ncn2)ccc1F`, the inhibition (in test [3]; at Caspase-1 (Homo sapiens); on Caspase-5 (Homo sapiens); on Caspase-7 (Homo sapiens); in [4]; in test [5]) was < 10% each time. Moreover, the inhibition in test [6] and in test [7] was < 10% throughout.
`Cn1c(=O)n(Cc2ccc(C(=O)O)cc2)c(=O)c2cc(C#CCc3ccccc3)ccc21`: the inhibition was < 10% in test [3]; < 10% at Caspase-1 (Homo sapiens); < 10% on Caspase-5 (Homo sapiens); < 10% at Caspase-7 (Homo sapiens); > 10% in test [4]; < 10% in test [5]. In addition, the inhibition in test [6] and in test [7] was < 10% throughout.
As for `Oc1nc(SCc2ccc(Cl)cc2)nc2c1CCC2`, the inhibition is < 10% at Caspase-6 (Homo sapiens), < 10% in test [1], < 10% in test [2] and “Dose-dependent effect” at Collagenase 3. The IC50 at Collagenase 3 was determined as 700 nM.
Consider `COC(=O)c1ccc(CSc2nc3c(c(=O)[nH]2)CCC3)cc1`, for which the inhibition (on Caspase-6 (Homo sapiens); in test [1]; in test [2]) was < 10% each time. For the same compound, the 50% inhibitory concentration (IC50) at Collagenase 3 came to 2300 nM.

The values are drawn from ChEMBL document CHEMBL3352788, “Characterization of selective exosite-binding inhibitors of matrix metalloproteinase 13 that prevent articular cartilage degradation in vitro” (J Med Chem, 2014).
